Test results: ChEMBL document CHEMBL1765019, “Design, synthesis and biological activity of thiazolidine-4-carboxylic acid derivatives as novel influenza neuraminidase inhibitors” (Bioorg Med Chem, 2011)

Target: Neuraminidase (Influenza A virus, UniProt B4URF0)
Assay: Inhibition of influenza A virus neuraminidase assessed as cleavage of MUNANA substrate by fluorescence assay
Procedure, shortened: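 Screening-kit NA enzyme, not from an avian H5N1 strain, incubated with buffer, substrate and inhibitor at 37 °C. Reaction stopped with stop solution. IC50 taken from percent inhibition plotted against inhibitor concentration; each point in duplicate.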

SMILES | IC50 [µM]
O=C(O)[C@@H]1CSC(c2ccco2)N1 (mixture of isomers) | 43.1
N#Cc1ccc(C2SC[C@@H](C(=O)O)N2C(=O)CCl)cc1 (mixture of isomers) | 8.64
O=C(O)c1ccccc1C1SC[C@@H](C(=O)O)N1C(=O)Cc1ccccc1 (mixture of isomers) | 1.92
O=C(O)[C@@H]1CSC(c2ccccc2[N+](=O)[O-])N1 (mixture of isomers) | 22.5
O=C(O)[C@@H]1CSC(c2ccccc2)N1C(=O)CCl (mixture of isomers) | 7.53
NCC(=O)N1C(c2ccccc2[N+](=O)[O-])SC[C@H]1C(=O)O (mixture of isomers) | 1.02
O=C(O)[C@@H]1CSC(c2ccco2)N1C(=O)CCl (mixture of isomers) | 12.9
O=C(O)[C@@H]1CSC(c2ccccc2[N+](=O)[O-])N1C(=O)CCl (mixture of isomers) | 7.65
O=C(O)[C@@H]1CSC(c2ccccc2O)N1C(=O)Cc1ccccc1 (mixture of isomers) | 0.65
NCC(=O)N1C(c2ccccc2C(=O)O)SC[C@H]1C(=O)O (mixture of isomers) | 0.28
COc1cccc(C2N[C@H](C(=O)O)CS2)c1O (mixture of isomers) | 12.3
N#Cc1ccc(C2SC[C@@H](C(=O)O)N2C(=O)Cc2ccccc2)cc1 (mixture of isomers) | 2.47
N#Cc1ccc(C2N[C@H](C(=O)O)CS2)cc1 (mixture of isomers) | 23.4
O=C(O)[C@@H]1CSC(c2ccccc2[N+](=O)[O-])N1C(=O)Cc1ccccc1 (mixture of isomers) | 1.87
NCC(=O)N1C(c2ccco2)SC[C@H]1C(=O)O (mixture of isomers) | 0.98
O=C(O)c1ccccc1C1N[C@H](C(=O)O)CS1 (mixture of isomers) | 18.1
O=C(O)[C@@H]1CSC(c2ccccc2)N1 (mixture of isomers) | 21.3
O=C(O)[C@@H]1CSC(c2ccccc2)N1C(=O)Cc1ccccc1 (mixture of isomers) | 1.21
N#Cc1ccc(C2SC[C@@H](C(=O)O)N2C(=O)CN)cc1 (mixture of isomers) | 0.81
O=C(O)[C@@H]1CSC(c2ccccc2O)N1C(=O)CCl (mixture of isomers) | 5.84
COc1cccc(C2SC[C@@H](C(=O)O)N2C(=O)CN)c1O (mixture of isomers) | 0.14
NCC(=O)N1C(c2ccccc2O)SC[C@H]1C(=O)O (mixture of isomers) | 0.21
NCC(=O)N1C(c2ccccc2)SC[C@H]1C(=O)O (mixture of isomers) | 0.53
COc1cccc(C2SC[C@@H](C(=O)O)N2C(=O)CCl)c1O (mixture of isomers) | 7.92
O=C(O)c1ccccc1C1SC[C@@H](C(=O)O)N1C(=O)CCl (mixture of isomers) | 10.7
O=C(O)[C@@H]1CSC(c2ccco2)N1C(=O)Cc1ccccc1 (mixture of isomers) | 2.89
O=C(O)[C@@H]1CSC(c2ccccc2O)N1 (mixture of isomers) | 20.2
COc1cccc(C2SC[C@@H](C(=O)O)N2C(=O)Cc2ccccc2)c1O (mixture of isomers) | 1.62
